According to ChEMBL document CHEMBL4689842, “EUbOPEN Chemogenomics Library wave 1” (2021):

System: HEK-293T
Assay: Multiplex assay against HEK293T;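 as to Population Tubulin-Different-Phenotype (%): share of the cells with healthy nuclei that show this phenotype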
Type: toxicity, cell-based
Settings: human
Outline: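 Hoechst33342, BioTracker Green Microtubule Cytoskeleton Dye, MitoTracker Red and Annexin V Alexa Fluor 680 were added to live cells at seeding, and imaging on a CQ1 microscope at 37°C and 5% CO2 followed compound addition. Gating by CellPathfinder machine learning separated cells into Hoechst high-intensity objects or normal cells, then normal cells into healthy, pyknosed or fragmented nuclei, then pyknosed cells into mitotic or apoptotic. Per cents of healthy-nucleus cells are reported for the tubulin, mitochondrial-mass and membrane-permeability phenotypes.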

[1] = 12 h, 1 µM, compound concentration 1 uM, replicate 1
[2] = 12 h, 1 µM, compound concentration 1 uM, replicate 2
[3] = 12 h, 10 µM, compound concentration 10 uM, replicate 1
[4] = 12 h, 10 µM, compound concentration 10 uM, replicate 2
[5] = 24 h, 1 µM, compound concentration 1 uM, replicate 1
[6] = 24 h, 1 µM, compound concentration 1 uM, replicate 2
[7] = 24 h, 10 µM, compound concentration 10 uM, replicate 1
[8] = 24 h, 10 µM, compound concentration 10 uM, replicate 2
[9] = 48 h, 1 µM, compound concentration 1 uM, replicate 1
[10] = 48 h, 1 µM, compound concentration 1 uM, replicate 2
[11] = 48 h, 10 µM, compound concentration 10 uM, replicate 1
[12] = 48 h, 10 µM, compound concentration 10 uM, replicate 2

Compound: COc1cc(-n2cnc3cc(-c4ccc(Cl)cc4)sc3c2=O)ccc1OCCN1CCCC1
- Population Apoptotic (%) [1]: 59%
- Population Fragmented Nuclei (%) [1]: 8%
- Population Healthy Nuclei (%) [1]: 32%
- Population Hoechst High Intensity Objects (%) [1]: 15%
- Population Membrane Permeable-Phenotype (%) [1]: 1%
- Population Mitochondria Different-Phenotype (%) [1]: 96%
- Population Mitotic Cells (%) [1]: 40%
- Population Normal (%) [1]: 84%
- Population Pyknosed Nuclei (%) [1]: 58%
- Population Tubulin-Different-Phenotype (%) [1]: 93%
- Total Cell Count [1]: 212
- Population Apoptotic (%) [2]: 20%
- Population Fragmented Nuclei (%) [2]: 5%
- Population Healthy Nuclei (%) [2]: 40%
- Population Hoechst High Intensity Objects (%) [2]: 4%
- Population Membrane Permeable-Phenotype (%) [2]: 7%
- Population Mitochondria Different-Phenotype (%) [2]: 42%
- Population Mitotic Cells (%) [2]: 80%
- Population Normal (%) [2]: 95%
- Population Pyknosed Nuclei (%) [2]: 53%
- Population Tubulin-Different-Phenotype (%) [2]: 60%
- Total Cell Count [2]: 265
- Population Apoptotic (%) [3]: 57%
- Population Fragmented Nuclei (%) [3]: 23%
- Population Healthy Nuclei (%) [3]: 1%
- Population Hoechst High Intensity Objects (%) [3]: 23%
- Population Membrane Permeable-Phenotype (%) [3]: 0%
- Population Mitochondria Different-Phenotype (%) [3]: 75%
- Population Mitotic Cells (%) [3]: 42%
- Population Normal (%) [3]: 76%
- Population Pyknosed Nuclei (%) [3]: 74%
- Population Tubulin-Different-Phenotype (%) [3]: 75%
- Total Cell Count [3]: 285
- Population Apoptotic (%) [4]: 79%
- Population Fragmented Nuclei (%) [4]: 16%
- Population Healthy Nuclei (%) [4]: 15%
- Population Hoechst High Intensity Objects (%) [4]: 4%
- Population Membrane Permeable-Phenotype (%) [4]: 33%
- Population Mitochondria Different-Phenotype (%) [4]: 58%
- Population Mitotic Cells (%) [4]: 20%
- Population Normal (%) [4]: 95%
- Population Pyknosed Nuclei (%) [4]: 67%
- Population Tubulin-Different-Phenotype (%) [4]: 66%
- Total Cell Count [4]: 242
- Population Apoptotic (%) [5]: 72%
- Population Fragmented Nuclei (%) [5]: 11%
- Population Healthy Nuclei (%) [5]: 37%
- Population Hoechst High Intensity Objects (%) [5]: 14%
- Population Membrane Permeable-Phenotype (%) [5]: 1%
- Population Mitochondria Different-Phenotype (%) [5]: 100%
- Population Mitotic Cells (%) [5]: 27%
- Population Normal (%) [5]: 85%
- Population Pyknosed Nuclei (%) [5]: 50%
- Population Tubulin-Different-Phenotype (%) [5]: 86%
- Total Cell Count [5]: 207
- Population Apoptotic (%) [6]: 27%
- Population Fragmented Nuclei (%) [6]: 4%
- Population Healthy Nuclei (%) [6]: 61%
- Population Hoechst High Intensity Objects (%) [6]: 2%
- Population Membrane Permeable-Phenotype (%) [6]: 7%
- Population Mitochondria Different-Phenotype (%) [6]: 52%
- Population Mitotic Cells (%) [6]: 72%
- Population Normal (%) [6]: 97%
- Population Pyknosed Nuclei (%) [6]: 33%
- Population Tubulin-Different-Phenotype (%) [6]: 66%
- Total Cell Count [6]: 325
- Population Apoptotic (%) [7]: 73%
- Population Fragmented Nuclei (%) [7]: 31%
- Population Healthy Nuclei (%) [7]: 0%
- Population Hoechst High Intensity Objects (%) [7]: 30%
- Population Membrane Permeable-Phenotype (%) [7]: 0%
- Population Mitochondria Different-Phenotype (%) [7]: 0%
- Population Mitotic Cells (%) [7]: 26%
- Population Normal (%) [7]: 69%
- Population Pyknosed Nuclei (%) [7]: 68%
- Population Tubulin-Different-Phenotype (%) [7]: 0%
- Total Cell Count [7]: 277
- Population Apoptotic (%) [8]: 90%
- Population Fragmented Nuclei (%) [8]: 20%
- Population Healthy Nuclei (%) [8]: 22%
- Population Hoechst High Intensity Objects (%) [8]: 7%
- Population Membrane Permeable-Phenotype (%) [8]: 21%
- Population Mitochondria Different-Phenotype (%) [8]: 68%
- Population Mitotic Cells (%) [8]: 9%
- Population Normal (%) [8]: 92%
- Population Pyknosed Nuclei (%) [8]: 57%
- Population Tubulin-Different-Phenotype (%) [8]: 48%
- Total Cell Count [8]: 228
- Population Apoptotic (%) [9]: 53%
- Population Fragmented Nuclei (%) [9]: 13%
- Population Healthy Nuclei (%) [9]: 62%
- Population Hoechst High Intensity Objects (%) [9]: 9%
- Population Membrane Permeable-Phenotype (%) [9]: 5%
- Population Mitochondria Different-Phenotype (%) [9]: 73%
- Population Mitotic Cells (%) [9]: 46%
- Population Normal (%) [9]: 90%
- Population Pyknosed Nuclei (%) [9]: 23%
- Population Tubulin-Different-Phenotype (%) [9]: 67%
- Total Cell Count [9]: 312
- Population Apoptotic (%) [10]: 20%
- Population Fragmented Nuclei (%) [10]: 4%
- Population Healthy Nuclei (%) [10]: 79%
- Population Hoechst High Intensity Objects (%) [10]: 3%
- Population Membrane Permeable-Phenotype (%) [10]: 6%
- Population Mitochondria Different-Phenotype (%) [10]: 21%
- Population Mitotic Cells (%) [10]: 79%
- Population Normal (%) [10]: 96%
- Population Pyknosed Nuclei (%) [10]: 16%
- Population Tubulin-Different-Phenotype (%) [10]: 57%
- Total Cell Count [10]: 539
- Population Apoptotic (%) [11]: 76%
- Population Fragmented Nuclei (%) [11]: 45%
- Population Healthy Nuclei (%) [11]: 0%
- Population Hoechst High Intensity Objects (%) [11]: 29%
- Population Membrane Permeable-Phenotype (%) [11]: 0%
- Population Mitochondria Different-Phenotype (%) [11]: 100%
- Population Mitotic Cells (%) [11]: 23%
- Population Normal (%) [11]: 70%
- Population Pyknosed Nuclei (%) [11]: 54%
- Population Tubulin-Different-Phenotype (%) [11]: 100%
- Total Cell Count [11]: 270
- Population Apoptotic (%) [12]: 89%
- Population Fragmented Nuclei (%) [12]: 21%
- Population Healthy Nuclei (%) [12]: 28%
- Population Hoechst High Intensity Objects (%) [12]: 10%
- Population Membrane Permeable-Phenotype (%) [12]: 12%
- Population Mitochondria Different-Phenotype (%) [12]: 73%
- Population Mitotic Cells (%) [12]: 10%
- Population Normal (%) [12]: 89%
- Population Pyknosed Nuclei (%) [12]: 50%
- Population Tubulin-Different-Phenotype (%) [12]: 38%
- Total Cell Count [12]: 256
